# B1: NELF-E aptamer (parent)
# chain: CCCAACGACUGCCGAGCGAGAUUACGCUUGAGCGCCCCACUGAGGAUGCCCACGGGCGAUUGGGGCACGG
# Variants of: B1
# Assay: HiTS-RAP
# Conditions: with NELF-E (Drosophila)
# Summary of the method: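 Aptamer DNA templates bearing a T7 promoter and a ter site were sequenced on an Illumina GAIIx flowcell. T7 RNA polymerase then transcribed them in situ, and GST-Tus halted transcription over 30 minutes at 37°C. After a 30-minute room-temperature equilibration with NELF-E-mOrange at 0.064 to 1000 nM in HEPES binding buffer, clusters were imaged, using only the first binding curve. Intensities normalised to sequencing intensity were averaged per sequence and fitted with weighted Hill fits to give Kd, retaining only fits whose variance stayed under 1,000,000.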
row,Variant,Kd
1,A52U G63A,50.8 nM
2,A4C A5G,6.09 nM
3,A4G G34U,6.59 nM
4,A19G C57U,4.99 nM
5,A24G C33U,5.71 nM
6,C12G A46G,44.8 nM
7,A5U A21G,7.74 nM
8,U28G A39G,11.2 nM
9,A5U G7U,6.92 nM
10,A4C U41G,8.98 nM
11,C9G G65C,16.4 nM
12,C9G G65A,4.83 nM
13,A15U G16U,8.03 nM
14,C40U U41G,7.61 nM
15,A4G A43U,57 nM
16,G7U C38U,8.98 nM
17,A4G C53U,3.85 nM
18,A8U C17U,5.13 nM
19,U29G A52U,15.5 nM
20,U22A U23G,5.34 nM
21,C9U G14A,6.66 nM
22,A4C U23G,7.29 nM
23,U23G U41C,93.8 nM
24,A5G C12A,5.04 nM

row,Variant,Kd
1,C6G A43G,34.4 nM
2,C6G A43U,87.2 nM
3,A21U U23G,6.73 nM
4,A5G G26A,5.29 nM
5,A5G A15U,7.04 nM
6,C13G C49U,31.9 nM
7,C12G A52G,5.15 nM
8,G7U G20U,7.06 nM
9,U23G C25U,5.73 nM
10,U29A U41G,6.07 nM
11,U10G A59U,71.4 nM
12,G14U A31G,7.27 nM
13,G54A C66U,16.9 nM
14,C13G U28C,8.82 nM
15,A5G A39C,22.3 nM
16,G11U G55A,8.79 nM
17,A24G G55A,11.1 nM
18,G16A A24G,6.88 nM
19,A4U C25U,4.95 nM
20,C9A,5.07 nM
21,G14U U29A,5.7 nM
22,G14U U29G,6.2 nM
23,C6G C25G,5.65 nM
24,G26U U41G,6.71 nM

row,Variant,Kd
1,G14A U28C,7.17 nM
2,G11U G26A,5.08 nM
3,C13G G26U,5.51 nM
4,U10G C53G,6.55 nM
5,A8G G14U,7.09 nM
6,G14U U47A,9.21 nM
7,A24G U61C,76.4 nM
8,U10G C37G,6.84 nM
9,C6G C38A,45.1 nM
10,G16U A67U,10.1 nM
11,G7U A8C,7.45 nM
12,A19G G30A,4.57 nM
13,G16U C66U,5.92 nM
14,C13A U29G,5.66 nM
15,G26A A67G,4.9 nM
16,G14U G55U,9.69 nM
17,C9U G16U,7.34 nM
18,U10G A24U,6.04 nM
19,A4U A39U,31.1 nM
20,C6U U61A,38.1 nM
21,G20U U29G,6.19 nM
22,A4G A24G,6.26 nM
23,U23G U61G,6.91 nM
24,G11U G32A,6.15 nM

row,Variant,Kd
1,U41G C51U,7.25 nM
2,C9G C25U,7.05 nM
3,G7U G11A,6.15 nM
4,G20U A21G,5.12 nM
5,A4G G62U,8.86 nM
6,U23G C27U,4.59 nM
7,C9G G44U,9.09 nM
8,A5G C6A,6.25 nM
9,A43G,24.6 nM
10,A59G,47.9 nM
11,A8G A43G,23.7 nM
12,C12G G55U,8.9 nM
13,G14A G18A,5.3 nM
14,C6G U47A,10.5 nM
15,C35A,6.56 nM
16,U10G U28G,6.52 nM
17,U10G U28A,4.53 nM
18,U41G G64A,6.38 nM
19,A8G U47G,7.16 nM
20,A4U C51U,7.05 nM
21,G54U,6.39 nM
22,G7U G26A,5.82 nM
23,A4U A21G,5.7 nM
24,C6G C12U,5.53 nM

row,Variant,Kd
1,U10G C51A,9.77 nM
2,C9U G11U,5.56 nM
3,A4U C6U,6.4 nM
4,U29G G54A,13.1 nM
5,C17G C50U,15.9 nM
6,C37A U41G,15.9 nM
7,A19G U22G,5.7 nM
8,G26A C57U,6.13 nM
9,C9U A19G,5.01 nM
10,A4G U23A,5.89 nM
11,C9G G54A,17 nM
12,G11U A31G,7.38 nM
13,A4U U10G,5.45 nM
14,C12G A24G,5.9 nM
15,C6U G14U,7.02 nM
16,U10G G30C,5.8 nM
17,U29G C36G,8.06 nM
18,A5U U47A,10.5 nM
19,G14U U28G,9.45 nM
20,A8G A24G,6.27 nM
21,A8U A43G,25.7 nM
22,A19G U41G,6.27 nM
23,C9G U29C,6.28 nM
24,A24G G26A,5.08 nM

row,Variant,Kd
1,G11U A52G,3.84 nM
2,C9G C49U,23.1 nM
3,C13G A46U,87.3 nM
4,G11A C12G,7.18 nM
5,G11U U29C,6.7 nM
6,G11U U29A,5.62 nM
7,U61A A67G,27.4 nM
8,G11U G62A,19.7 nM
9,A19G U61A,24.3 nM
10,C9A U10G,5.43 nM
11,C17G U23G,5.45 nM
12,A8G A19G,5.51 nM
13,A8G A19U,5.53 nM
14,G14A A67U,6.56 nM
15,C6G C17U,6.03 nM
16,A8U U28G,7.11 nM
17,A24G A31G,6.54 nM
18,U23G C53G,7.15 nM
19,A4U G7U,6.61 nM
20,A8U A59G,47.2 nM
21,A8U G64A,8.34 nM
22,A15U U41C,82.7 nM
23,C17A,4.3 nM
24,A4G C17A,4.31 nM

row,Variant,Kd
1,C13U A67U,3.81 nM
2,U41G G48A,7.62 nM
3,G14U A46G,57.2 nM
4,A4C U29G,7.86 nM
5,G14A A15U,5.39 nM
6,G14A A15C,4.43 nM
7,A19G U29C,6.11 nM
8,A5C A8G,6.78 nM
9,A5G U61A,37.8 nM
10,U23G G64U,6.13 nM
11,U23G U29A,5.6 nM
12,G16U U61A,33.3 nM
13,G16U U61C,77.5 nM
14,C6G G54U,9.57 nM
15,A4G U41G,5.56 nM
16,G63A,12.8 nM
17,A24G G45U,6.64 nM
18,A4G C35U,13.5 nM
19,C6G U61A,38.7 nM
20,G14U G63A,11.9 nM
21,U10G G34C,13.2 nM
22,U10G G34A,6.95 nM
23,A5C U41G,7.61 nM

# From the RNAGym collection of RNA variant scans (doi:10.1038/nmeth.2970)
